This passage reports MIC50, MIC90 and Activity results from ChEMBL document CHEMBL1275244, “Antimicrobial resistance among respiratory pathogens in Spain: latest data and changes over 11 years (1996-1997 to 2006-2007)” (2010).

Holding throughout (assay type): functional
Test [1] relates to Streptococcus pyogenes. Put plainly: Antimicrobial activity against Streptococcus pyogenes clinical isolates by broth dilution method in presence of beta-lactamase inhibitor clavulanic acid. In outline:
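S. pyogenes clinical isolates held at −70°C in duplicate and recovered by hot-loop touching. MICs by the CLSI broth microdilution method in force in the study year, interpreted per CLSI M100-S19.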
(In general: In broth dilution the organism is exposed to a series of concentrations in liquid medium.)

Test [2] concerns Streptococcus pneumoniae. Put plainly: Antimicrobial activity against Streptococcus pneumoniae clinical isolates assessed as susceptible isolates by PK/PD technique in presence of […] beta-lactamase inhibitor clavulanic acid.
Test [3] deals with Streptococcus pneumoniae. Briefly: Antimicrobial activity against Streptococcus pneumoniae clinical isolates assessed as resistant isolates by broth dilution method in presence of beta-lactamase inhibitor clavulanic acid. In outline: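 S. pneumoniae clinical isolates were kept frozen at −70°C in duplicate and recovered by hot-loop touching to avoid repeated freeze-thaw. MICs were measured by CLSI broth microdilution as in force in the study year, with S. pneumoniae ATCC 49619 as control strain. Susceptibility categories were interpreted using CLSI M100-S19 breakpoints.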

In test [4] the test system is Haemophilus influenzae. Briefly: Antimicrobial activity against Haemophilus influenzae clinical isolates by broth dilution method in presence of beta-lactamase inhibitor clavulanic acid. The essentials:
(§1)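 Clinical isolates stored in duplicate at −70°C and recovered by the hot-loop touching method. MICs by the CLSI broth microdilution method current in the study year, in Haemophilus test medium (HTM). Growth support of HTM checked with H. influenzae ATCC 10211. Controls were H. influenzae ATCC 49247 and ATCC 49766 and E. coli ATCC 35218. Susceptibility interpreted per CLSI M100-S19.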

Test [5] relates to Streptococcus pneumoniae. Put plainly: Antimicrobial activity against Streptococcus pneumoniae clinical isolates assessed as susceptible isolates by PK/PD technique in presence of beta-lactamase inhibitor clavulanic acid.
Test [6] concerns Haemophilus influenzae. Briefly: Antimicrobial activity against Haemophilus influenzae clinical isolates assessed as susceptible isolates by PK/PD technique in presence […] of beta-lactamase inhibitor clavulanic acid. Set-up: scale not given: the % may be the effect or the level left.
Test [7] relates to Haemophilus influenzae. Put plainly: Antimicrobial activity against Haemophilus influenzae clinical isolates assessed as resistant isolates by broth dilution method in presence of beta-lactamase inhibitor clavulanic acid. In outline: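 H. influenzae clinical isolates were stored at −70°C in duplicate and recovered by the hot-loop touching method without repeated thawing. MICs were determined by CLSI broth microdilution in Haemophilus test medium, following the method current in the study year. Each medium batch was checked for growth support with H. influenzae ATCC 10211. Controls were H. influenzae ATCC 49247 and ATCC 49766 and E. coli ATCC 35218. Categories were assigned per CLSI M100-S19.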

The test system of test [8] is Haemophilus influenzae. Briefly: Antimicrobial activity against Haemophilus influenzae clinical isolates assessed as susceptible isolates by PK/PD technique in presence of beta-lactamase inhibitor clavulanic acid.
Test [9] relates to Haemophilus influenzae. Put plainly: Antimicrobial activity against Haemophilus influenzae clinical isolates assessed as susceptible isolates by broth dilution method in presence of beta-lactamase inhibitor clavulanic acid. The essentials:
as §1

The test system of test [10] is Streptococcus pneumoniae. Briefly: Antimicrobial activity against Streptococcus pneumoniae clinical isolates assessed as susceptible isolates by broth dilution method in presence of beta-lactamase inhibitor clavulanic acid. The essentials: (§2)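 Isolates kept frozen at −70°C in duplicate and revived by hot-loop touching. MICs by the CLSI broth microdilution method active in the year of study, with S. pneumoniae ATCC 49619 as control. Categories assigned with CLSI M100-S19 breakpoints.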

In test [11] the test system is Streptococcus pneumoniae. Put plainly: Antimicrobial activity against Streptococcus pneumoniae clinical isolates by broth dilution method in presence of beta-lactamase inhibitor clavulanic acid. The essentials:
as §2

SMILES strings stand for the structures. Some results are limits rather than exact numbers.

Consider `CC1(C)S[C@@H]2[C@H](NC(=O)[C@H](N)c3ccc(O)cc3)C(=O)N2[C@H]1C(=O)O` [AMOXICILLIN], for which the MIC50 in [1] is no more than 0.015 mg/L; in [4] (Haemophilus influenzae) it was 0.25 mg/L; in [11], no more than 0.015 mg/L. Also, the results for the MIC90 in test [1], in test [4] and in test [11] were no more than 0.015 mg/L, 1 mg/L and 1 mg/L, respectively. In addition, the Activity in test [2] was 98.8%; in test [3], 1.2%; in test [5], 94.8%; in test [6], 99.7%; in test [7], 0.3%; in test [8] it was 97.5%. For the same molecule, the Activity in [9] is recorded as 99.7%; in test [10] it was 94.8%.
